Results: ChEMBL document CHEMBL1155277, “Synthesis of new 4-isopropylthiazole hydrazide analogs and some derived clubbed triazole, oxadiazole ring systems--a novel class of potential antibacterial, antifungal and antitubercular agents” (Eur J Med Chem, 2009)
Converted amounts (≈) assume the structure as drawn.

Assays:
Staphylococcus aureus = assay: Antimicrobial activity against Staphylococcus aureus ATCC 11632 after 24 hrs by broth microdilution method; assay type: functional; details: ATCC 11632, 24 h
Outline: (§1)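 Broth microdilution in tubes. Compounds were dissolved at 10 mg in 1 mL DMSO and diluted in Mueller-Hinton Broth for bacteria or Sabouraud Liquid Medium for yeasts and A. niger. Final concentrations were 1–500 µg/mL (1, 2, 4, 8, 16, 31.25, 62.5, 125, 250, 500), with DMSO at most 1% v/v. Inoculum was 10^5 cfu/mL, incubated at 37 °C for 24 h. MIC was the lowest concentration giving complete growth inhibition. Media and media-plus-DMSO served as growth controls.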

Enterococcus faecalis = assay: Antimicrobial activity against Streptococcus faecalis ATCC 14506 after 24 hrs by broth microdilution method; assay type: functional; details: ATCC 14506, 24 h; outline: as §1
Bacillus subtilis = assay: Antimicrobial activity against Bacillus subtilis ATCC 60511 after 24 hrs by broth microdilution method; assay type: functional; details: ATCC 60511, 24 h; outline: as §1
Klebsiella pneumoniae = assay: Antimicrobial activity against Klebsiella pneumoniae ATCC 10031 after 24 hrs by broth microdilution method; assay type: functional; details: ATCC 10031, 24 h; outline: as §1
Escherichia coli = assay: Antimicrobial activity against Escherichia […] after 24 hrs by broth microdilution method; assay type: functional; outline: as §1
Pseudomonas aeruginosa = assay: Antimicrobial activity against Pseudomonas aeruginosa ATCC 10145 after 24 hrs by broth microdilution method; assay type: functional; details: ATCC 10145, 24 h; outline: as §1
Saccharomyces cerevisiae = assay: Antimicrobial activity against Saccharomyces cerevisiae ATCC 9763 after 24 hrs by broth microdilution method; assay type: functional; details: ATCC 9763, 24 h; outline: as §1
Candida tropicalis = assay: Antimicrobial activity against Candida tropicalis ATCC 1369 after 24 hrs by broth microdilution method; assay type: functional; details: ATCC 1369, 24 h; outline: as §1
Aspergillus niger = assay: Antimicrobial activity against Aspergillus niger ATCC 6275 after 24 hrs by broth microdilution method; assay type: functional; details: ATCC 6275, 24 h; outline: as §1
[1] = tested on: Mycobacterium tuberculosis; assay: Antitubercular activity against Mycobacterium tuberculosis H37Rv after 21 days by broth dilution assay; assay type: functional; details: 504 h
Outline: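 H37Rv frozen stock in Middlebrook 7H9 broth with 10% albumin-dextrose-catalase and 0.2% glycerol, thawed and diluted to 10⁵ cfu mL⁻¹. Compounds dissolved in DMSO, diluted in broth (final DMSO 1.3%). U-tubes inoculated, incubated 37 °C for 21 days. Growth scored visually against drug-free and inoculum-free controls and isoniazid. MIC = lowest concentration inhibiting […] of starting population.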

A549 [2] = assay: Cytotoxicity against human A549 cell at 250 uM by MTT assay relative to control; assay type: cell-based; details: a549, 250 µM
Outline: (§2)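 A549 lung adenocarcinoma cells were grown with 10% and 0.2% FBS. Compounds were held as 10 mM DMSO stocks and diluted in culture medium; cells were treated at 250 µM. Viability was read by MTT reduction against untreated cells and a DMSO vehicle control. The work was done as two experiments, each with triplicate readings.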

A549 [3] = assay: Cytotoxicity against human A549 cell at 250 uM by MTT assay; assay type: cell-based; details: a549, 250 µM; outline: as §2

| SMILES | MIC (Staphylococcus aureus) [µg/mL] | MIC (Enterococcus faecalis) [µg/mL] | MIC (Bacillus subtilis) [µg/mL] | MIC (Klebsiella pneumoniae) [µg/mL] | MIC (Escherichia coli) [µg/mL] | MIC (Pseudomonas aeruginosa) [µg/mL] | MIC (Saccharomyces cerevisiae) [µg/mL] | MIC (Candida tropicalis) [µg/mL] | MIC (Aspergillus niger) [µg/mL] | MIC [1] [µg/mL] | Activity (A549 [2]) [%] | Activity (A549 [3]) |
| --- | --- | --- | --- | --- | --- | --- | --- | --- | --- | --- | --- | --- |
| CC(C)c1csc(C(=O)N/N=C/c2ccccc2)n1 | 500 (≈ 1830 µM) | 125 (≈ 457 µM) | 125 (≈ 457 µM) | 125 (≈ 457 µM) | 31.2 (≈ 114 µM) | 16 (≈ 58.5 µM) | 62.5 (≈ 229 µM) | 62.5 (≈ 229 µM) | 31.2 (≈ 114 µM) | 250 (≈ 915 µM) | – | – |
| C/C(=N/NC(=O)c1nc(C(C)C)cs1)c1ccccc1 | 250 (≈ 870 µM) | 250 (≈ 870 µM) | 250 (≈ 870 µM) | 125 (≈ 435 µM) | 125 (≈ 435 µM) | 250 (≈ 870 µM) | 500 (≈ 1740 µM) | 500 (≈ 1740 µM) | 250 (≈ 870 µM) | 125 (≈ 435 µM) | – | – |
| CC(C)c1csc(C(=O)N/N=C/c2cccc(Cl)c2Cl)n1 | 250 (≈ 730 µM) | 31.2 (≈ 91.3 µM) | 31.2 (≈ 91.3 µM) | 31.2 (≈ 91.3 µM) | 16 (≈ 46.7 µM) | 31.2 (≈ 91.3 µM) | 16 (≈ 46.7 µM) | 31.2 (≈ 91.3 µM) | 125 (≈ 365 µM) | 125 (≈ 365 µM) | – | – |
| CC(C)c1csc(C(=O)N/N=C/c2ccc(O)cc2)n1 | 125 (≈ 432 µM) | 125 (≈ 432 µM) | 125 (≈ 432 µM) | 31.2 (≈ 108 µM) | 31.2 (≈ 108 µM) | 16 (≈ 55.3 µM) | 31.2 (≈ 108 µM) | 16 (≈ 55.3 µM) | 31.2 (≈ 108 µM) | 125 (≈ 432 µM) | – | – |
| COc1cc(/C=N/NC(=O)c2nc(C(C)C)cs2)cc(OC)c1OC | 500 (≈ 1380 µM) | 250 (≈ 688 µM) | 125 (≈ 344 µM) | 125 (≈ 344 µM) | 125 (≈ 344 µM) | 31.2 (≈ 86 µM) | 125 (≈ 344 µM) | 62.5 (≈ 172 µM) | 31.2 (≈ 86 µM) | 125 (≈ 344 µM) | – | – |
| C/C(=N/NC(=O)c1nc(C(C)C)cs1)c1ccc([N+](=O)[O-])cc1 | 250 (≈ 752 µM) | 250 (≈ 752 µM) | 250 (≈ 752 µM) | 250 (≈ 752 µM) | 250 (≈ 752 µM) | 250 (≈ 752 µM) | 500 (≈ 1500 µM) | 125 (≈ 376 µM) | 125 (≈ 376 µM) | 125 (≈ 376 µM) | – | – |
| COc1cc(C2OC(c3nc(C(C)C)cs3)=NN2C(C)=O)cc(OC)c1OC (stereo unspecified) | 62.5 (≈ 154 µM) | 16 (≈ 39.5 µM) | 16 (≈ 39.5 µM) | 31.2 (≈ 77.1 µM) | 31.2 (≈ 77.1 µM) | 16 (≈ 39.5 µM) | 31.2 (≈ 77.1 µM) | 16 (≈ 39.5 µM) | 16 (≈ 39.5 µM) | 31.2 (≈ 77.1 µM) | 50 | – |
| CC(C)c1csc(-c2nnc(S)n2N)n1 | 125 (≈ 518 µM) | 31.2 (≈ 129 µM) | 8 (≈ 33.1 µM) | 31.2 (≈ 129 µM) | 31.2 (≈ 129 µM) | 16 (≈ 66.3 µM) | 16 (≈ 66.3 µM) | 8 (≈ 33.1 µM) | 8 (≈ 33.1 µM) | 8 (≈ 33.1 µM) | 50 | – |
| CC(=O)N1N=C(c2nc(C(C)C)cs2)OC1c1ccc(N(C)C)cc1 (stereo unspecified) | 125 (≈ 349 µM) | 125 (≈ 349 µM) | 31.2 (≈ 87.2 µM) | 31.2 (≈ 87.2 µM) | 16 (≈ 44.6 µM) | 16 (≈ 44.6 µM) | 31.2 (≈ 87.2 µM) | 31.2 (≈ 87.2 µM) | 31.2 (≈ 87.2 µM) | 62.5 (≈ 174 µM) | – | – |
| CC(=O)N1N=C(c2nc(C(C)C)cs2)OC1c1ccc(O)cc1 (stereo unspecified) | 125 (≈ 377 µM) | 31.2 (≈ 94.3 µM) | 16 (≈ 48.3 µM) | 31.2 (≈ 94.3 µM) | 16 (≈ 48.3 µM) | 31.2 (≈ 94.3 µM) | 31.2 (≈ 94.3 µM) | 16 (≈ 48.3 µM) | 16 (≈ 48.3 µM) | 31.2 (≈ 94.3 µM) | – | Active |
| CC(=O)NNC(=O)c1nc(C(C)C)cs1 | 500 (≈ 2200 µM) | 125 (≈ 550 µM) | 250 (≈ 1100 µM) | 125 (≈ 550 µM) | 250 (≈ 1100 µM) | 125 (≈ 550 µM) | 500 (≈ 2200 µM) | 125 (≈ 550 µM) | 500 (≈ 2200 µM) | 125 (≈ 550 µM) | – | – |
| OC(Cn1cncn1)(Cn1cncn1)c1ccc(F)cc1F [FLUCONAZOLE] | – | – | – | – | – | – | ≤ 1 | ≤ 1 | ≤ 1 | – | – | – |
| C/C(=N/NC(=O)c1nc(C(C)C)cs1)c1ccc(O)cc1 | 125 (≈ 412 µM) | 125 (≈ 412 µM) | 250 (≈ 824 µM) | 250 (≈ 824 µM) | 125 (≈ 412 µM) | 125 (≈ 412 µM) | 31.2 (≈ 103 µM) | 31.2 (≈ 103 µM) | 125 (≈ 412 µM) | 125 (≈ 412 µM) | – | – |
| CC(C)c1csc(C(=O)N/N=C/c2ccc([N+](=O)[O-])cc2)n1 | 125 (≈ 393 µM) | 250 (≈ 785 µM) | 125 (≈ 393 µM) | 125 (≈ 393 µM) | 31.2 (≈ 98.2 µM) | 125 (≈ 393 µM) | 125 (≈ 393 µM) | 62.5 (≈ 196 µM) | 31.2 (≈ 98.2 µM) | 125 (≈ 393 µM) | – | – |
